HER2 expr 66K: lowers expression of human Her2 kinase | AID 645 | HER2 level % of control, % at 10 µM | SKBR-3 HER2 protein level, AlphaScreen, 18-24 h; active compounds read low | hit rate 0.69% among 65,000 | P04626;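 active = HER2 level under 5% of the carrier-only control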;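 also: 100% = DMSO carrier and 0% = 500 nM PU-H71 HSP90 inhibitor; lower value means stronger loss of Her2 protein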
Target sequence (P04626 whole entry, looked up): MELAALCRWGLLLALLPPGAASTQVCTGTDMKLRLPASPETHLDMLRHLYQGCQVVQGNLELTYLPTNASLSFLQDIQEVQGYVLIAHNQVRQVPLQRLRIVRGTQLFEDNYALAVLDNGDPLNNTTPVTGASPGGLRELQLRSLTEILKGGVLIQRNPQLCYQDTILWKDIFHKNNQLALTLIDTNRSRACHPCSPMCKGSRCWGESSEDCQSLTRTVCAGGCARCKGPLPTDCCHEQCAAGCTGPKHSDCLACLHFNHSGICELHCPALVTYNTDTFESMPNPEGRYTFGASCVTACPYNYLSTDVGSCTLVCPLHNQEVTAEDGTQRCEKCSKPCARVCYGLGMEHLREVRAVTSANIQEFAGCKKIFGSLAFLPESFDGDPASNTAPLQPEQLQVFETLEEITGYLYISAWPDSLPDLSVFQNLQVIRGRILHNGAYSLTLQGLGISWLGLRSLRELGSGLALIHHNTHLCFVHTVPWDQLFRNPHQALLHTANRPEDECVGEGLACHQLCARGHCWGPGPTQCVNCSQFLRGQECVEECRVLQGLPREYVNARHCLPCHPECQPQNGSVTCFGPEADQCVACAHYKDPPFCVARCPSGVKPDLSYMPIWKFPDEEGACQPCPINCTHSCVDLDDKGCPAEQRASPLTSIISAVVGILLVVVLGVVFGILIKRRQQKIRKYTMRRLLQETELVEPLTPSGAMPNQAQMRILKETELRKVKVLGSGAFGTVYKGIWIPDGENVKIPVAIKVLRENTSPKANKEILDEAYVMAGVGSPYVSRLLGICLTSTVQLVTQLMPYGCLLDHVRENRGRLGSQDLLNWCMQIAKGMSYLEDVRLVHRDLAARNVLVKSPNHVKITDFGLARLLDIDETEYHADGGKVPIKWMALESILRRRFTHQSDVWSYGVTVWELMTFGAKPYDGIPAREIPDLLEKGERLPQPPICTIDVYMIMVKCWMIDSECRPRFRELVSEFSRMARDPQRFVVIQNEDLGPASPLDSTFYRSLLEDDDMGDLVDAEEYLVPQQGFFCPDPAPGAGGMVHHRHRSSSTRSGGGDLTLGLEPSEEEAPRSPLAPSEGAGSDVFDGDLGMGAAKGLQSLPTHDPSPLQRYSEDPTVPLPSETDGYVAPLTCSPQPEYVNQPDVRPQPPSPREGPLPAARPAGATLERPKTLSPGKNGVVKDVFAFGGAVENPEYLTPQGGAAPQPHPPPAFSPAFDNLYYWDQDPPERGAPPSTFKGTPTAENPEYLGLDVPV
HEK293 NFkB inh: lowers PMA/ionomycin-induced NF-kB signal in HEK293 cells; HEK-293 NF-kB luciferase reporter, luminescence; inhibition, % at 3 µM; hit rate 0.21% among 62,000;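 active = inhibition above the mean of all tested compounds plus 3 SD, cut at about 40% in these data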;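 also: 0% = stimulated DMSO wells and 100% = 10 µM reference inhibitor 5653914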
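System – HEK-293 cells with stable firefly luciferase reporter driven by four HIV NF-kB elements · Doses – one dose, 3 µM · Schedule – 1 h compound pre-incubation, 16 h PMA/ionomycin at 37 °C · Technique – luminescence from luciferase substrate reagent · Measure – percent inhibition normalized per plate to DMSO and reference-inhibitor controls · Replicates – tested once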
SKBR3 24h inh: SK-BR-3 proliferation inhibitors; hit rate 0.47% among 41,000; viability, % at 10 µM; AID 847; SK-BR-3 viability, CellTiter-Glo ATP luminescence, 24 h; active compounds read low;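 active = viability at or below the median of all test compounds minus 3 SD, in both replicates if run twice, cut at about 45% in these data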;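 also: 100% = median untreated cell wells and 0% = median positive control drug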
Jurkat tox 60K: reduces viability or proliferation of Jurkat cells. Jurkat E6.1 viability, ATP luminescence, 48 h. inhibition, % at 4 µM. hit rate 1.2% among 56,000. AID 463;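 active = inhibition above the mean inhibition of all tested compounds plus 3 SD, cut at about 28% in these data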
Active calls of the source: *; ? = inconclusive; . = not tested or not shown. An excerpt weighted towards active compounds, which were near 2% of everything screened.

SMILES | HER2 expr 66K | HEK293 NFkB inh | SKBR3 24h inh | Jurkat tox 60K
Cc1ccccc1C1CC(=O)NC2=C1C(=O)CCC2 (stereo unspecified) | 101 | 6 | 98 | -1
N=c1c2c(n(Cc3ccccc3)c3c1CCC3)CCC2 | 35 | 7 | 88 | 64*
COc1ccc(C(=O)/C=C/Nc2cc(C)on2)cc1 | 96 | . | 102 | .
COc1ccccc1-n1cnc(N)c1C(=O)c1ccccc1 | 68 | 12 | 128 | 36*
Cc1ccc(-c2nc(CSCC(=O)N3CCOCC3)c(C)o2)cc1 | 111 | 11 | . | 6
O=C(Nc1ccc(SC(F)F)cc1)c1ccc2nccnc2c1 | 170 | -3 | 75 | 32*
Cc1[nH]nc2c1C(c1ccccc1F)CC(=O)N2 (stereo unspecified) | 84 | 3 | 81 | -6
COc1ccccc1-c1cc(C(=O)Nc2cc(C)nn2-c2ccccc2)no1 | 76 | 28 | 67 | 89*
CCc1nnc(NC(=O)c2cccc(C(=O)Nc3nnc(CC)s3)n2)s1 | 30 | 12 | 42* | 20
CCCCCn1c(SCC#N)nc2cc(C(=O)NCC3CCCO3)ccc2c1=O (stereo unspecified) | 86 | 4 | . | 1
N=c1sccn1CC(=O)Nc1ccccc1-c1ccccc1 | 110 | 7 | 33* | .
CCOP(=O)(c1ccc(N(C)C)cc1)C(O)c1c(Cl)cccc1Cl (stereo unspecified) | -16* | 0 | 75 | 3
Cc1ccc(S(=O)(=O)N(C)Cc2ccc(-c3nnc4n3CCC4)cc2)cc1 | 79 | 16 | 82 | 6
CN(C)c1ccc(C=Nc2ccc(N(C)C)cc2)cc1 | 99 | . | 93 | .
Cc1nnc(NC(=O)c2ccc(S(=O)(=O)N(C)Cc3ccccc3)cc2)o1 | 77 | 20 | 31* | 11
COCCNc1nc(C(C)(C)C)nc2c1nnn2Cc1ccccc1Cl | -25* | -3 | 83 | .
COc1ccc(-c2nc(CS(=O)CC(=O)NCc3ccco3)c(C)o2)cc1 (stereo unspecified) | 93 | 3 | . | -1
O=C(CN1C(=O)C2CC=CCC2C1=O)Nc1nccs1 (stereo unspecified) | 73 | 8 | . | -5
CCC(C)Oc1ccccc1C1CC(=O)NC2=C1C(=O)CCC2 (stereo unspecified) | 83 | 9 | 87 | 40*
Cc1nc(NS(=O)(=O)c2ccccc2)sc1NC(=O)OC(C)C | 105 | . | 109 | .
O=C1C2=C(SCCS2)C(=O)N1CCCO | 1.1* | 8 | 105 | 0
CC1=C(C(=O)OCc2ccc3c(c2)OCO3)C(c2ccccc2)NC(=O)N1 (stereo unspecified) | 53 | 37 | 95 | 38*
O=c1c2sc3nc(N4CCOCC4)c4c(c3c2ncn1Cc1ccco1)CCCC4 | 43 | . | 89 | .
CCOc1ccc(Nc2cc(C)nc3nc(C)nn23)cc1 | 115 | 3 | . | 5
CC(C)COC(=O)c1ccc(NC(=O)C2C3CCC(C3)C2C(=O)O)cc1 (stereo unspecified) | 135 | -10 | 74 | 0
SMILES | HER2 expr 66K | HEK293 NFkB inh | SKBR3 24h inh | Jurkat tox 60K
CCNc1nc2c(c(=O)n(C)c(=O)n2C)n1Cc1ccc(Cl)cc1 | 96 | 15 | . | 58*
CN(C(=O)c1cnccn1)c1nnc(-c2cccnc2)s1 | 113 | 1 | . | -7
O=S(=O)(CCSc1nc2ccccc2o1)c1nc2ccccc2s1 | -14* | 20 | ? | 64*
CC(=O)NC(CC(=O)NCC(c1ccco1)N(C)C)c1ccccc1 (stereo unspecified) | 82 | 16 | 71 | .
CCN(CC)CC(O)Cn1c2ccccc2c2ccccc21 (stereo unspecified) | 64 | 9 | . | -2
COc1ccc(OC)c(C2C=C(c3ccc(C)c(C)c3)Nc3nnnn32)c1 (stereo unspecified) | 47 | 16 | 87 | -1
CC1CCN(c2nc3ccc(C(=O)O)cc3s2)CC1 | 93 | 83* | . | 4
Cc1ccc(C2CC(=O)N3CN(c4ccc(Br)cc4)CSC3=C2C#N)o1 (stereo unspecified) | -19* | -1 | 90 | -7
CSCc1nnc(NC(=O)c2ccc(S(=O)(=O)N(CC(C)C)CC(C)C)cc2)o1 | 80 | 20 | 106 | 88*
CC(C(=O)Oc1ccc2c(c1)OCO2)N1C(=O)c2ccccc2C1=O (stereo unspecified) | 103 | 3 | 36* | .
CCOC(=O)C(C(C)=O)c1c(Br)c(O)c(O)c2c(C(=O)c3ccc(C)cc3)coc12 (stereo unspecified) | -21* | 47* | ? | 61*
CC1CCCC(NC(=O)c2cn(C)c3ccc(S(=O)(=O)N4CCCC4)cc3c2=O)C1C (stereo unspecified) | 102 | 0 | 69 | 2
CC(C)Cc1cc(C(=O)N2CCN(c3ccc(F)cc3)CC2)no1 | 101 | 19 | . | 4
COC(=O)Nc1ccc(S(=O)(=O)N2CCCc3ccccc32)cc1 | 47 | 33 | 104 | 88*
Cc1cc(NC(=O)CCCS(=O)(=O)c2nc(-c3cccs3)cc(C(F)(F)F)n2)no1 | -16* | -2 | 37* | 100*
Clc1ccc(-n2ncc3c(N4CCCCCC4)ncnc32)cc1 | 96 | 48* | . | 4
CC(C)OC(=O)CSc1nnc(-c2ccc(C(C)(C)C)cc2)n1N | 93 | 10 | 106 | 12
Cc1nc(C)c(C(=O)C2=C(O)C(=O)N(CCCn3ccnc3)C2c2ccc(Cl)cc2)s1 (stereo unspecified) | 94 | 8 | 88 | 8
O=C(CC(=O)c1ccccc1O)c1cccc(F)c1 | 37 | 11 | . | 69*
COc1cccc(-c2cc(C(=O)Nc3cc(OC)c(OC)c(OC)c3)no2)c1 | 67 | 22 | 110 | 67*
COc1ccccc1C1CC(=O)Nc2cc3c(cc21)OCCO3 (stereo unspecified) | 19 | 32 | 98 | 92*
CCCCOC(=O)c1[nH]c2c(c1C)C(=O)CC(c1cc(OC)c(OC)c(OC)c1)C2 (stereo unspecified) | 80 | 27 | . | 46*
CCCn1nc(C(=O)N2CC(=O)Nc3ccccc32)c2ccccc2c1=O | 112 | 6 | . | 74*
Nc1nonc1-c1nc2ccccc2n1CC(=O)NC1CCCC1 | 105 | 20 | . | 2
Cc1ccc(-n2cc(-c3ccccc3)[nH]c2=O)cc1F | 79 | -12 | 76 | -2
SMILES | HER2 expr 66K | HEK293 NFkB inh | SKBR3 24h inh | Jurkat tox 60K
N#C/C=C1/NC(=O)c2ccccc2S1 | 90 | 3 | . | -3
COCCn1c(SCc2cccnc2)nnc1-c1ccco1 | 91 | 12 | 90 | -8
COc1cccc(N2CCN(C(=O)c3[nH]c(C)c(C(C)=O)c3C)CC2)c1 | 91 | 31 | . | 91*
C=CCOC(=O)c1[nH]c2c(c1C)C(=O)CC(c1cc(OC)c(OC)c(OC)c1)C2 (stereo unspecified) | 76 | 17 | . | 43*
COc1cc2c(=O)n(CCCN3CCOCC3)c(=S)[nH]c2c(OC)c1OC | 103 | -4 | . | 2
COc1ccc(NC(=O)Cn2nnc(-c3ccccc3NC(=O)c3ccco3)n2)cc1 | 59 | 14 | 28* | -1
O=c1c2ccccc2ncn1Cc1nc2ccccc2s1 | 65 | 20 | 65 | .
O=C1N/C(=C\c2ccccc2)c2ccccc21 | 52 | 19 | 91 | 81*
O=C(CSc1nnnn1C1CC2CCC1C2)Nc1ccnc2ccccc12 (stereo unspecified) | 101 | 58* | 84 | 100*
O=C(NCc1ccccn1)C1CCN(S(=O)(=O)c2cccs2)CC1 | 109 | 11 | 82 | -3

Screening data as filed in PubChem BioAssay.
